The source made the active and inactive calls.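 Rule for the calls, unless noted: active = inhibition of the reporter signal at or above 50%; inactive = inhibition below 50%.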
Legend:
[1] = inhibitors of TNFa-induced NFkB p65 translocation, primary screen, imaging, HUVEC, MLSMR starter and 10KST1 sets (AID 438;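 active = inhibition above 20% together with a positive visual image hit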;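 note: compound added about 3h40 before a 20 min TNFalpha stimulation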;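 for inhibition: signal is the nuclear over cytoplasmic p65 intensity ratio per well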); settings: HUVEC TNFa-induced p65 nuclear translocation; cell count: measured here: nuclei count (cytotoxicity indicator), at 2.08 µM; inhibition: at 2 µM, stronger effect = higher value, 0% TNFa-plus-vehicle, 100% no-TNFa wells
[2] = reduction of polyQ htt aggregates in cells – imaging, exon1htt(103Q)mCFP cells, high-content imaging, primary screen (AID 483;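 active = visual image review flags a hit and inhibition of aggregation exceeds 20%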;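 note: compound exposure lasted 3 days before fixation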;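 for nuclei count: percent of the per-plate median nuclei count of sample wells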); settings: exon1htt(103Q)mCFP cell line, aggregate imaging, at 2 µM; inhibition of aggregation: stronger effect = higher value; nuclei count: measured here: cell count, toxicity
[3] = endothelial E-selectin expression blockers – imaging, HUVEC, immunofluorescence, MLSMR starter and 10KST1 sets, primary screen (AID 487;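 active = visually confirmed hit in the image check and inhibition above 20%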;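 for inhibition: signal is fraction of cell area covered by stained E-selectin grains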;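 for nuclei count: 100% = median nuclei count of all wells on the same plate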); settings: HUVEC TNFalpha-induced E-selectin immunofluorescence imaging, at 2 µM; inhibition: stronger effect = higher value; nuclei count: measured here: cell number, toxicity
[4] = biological target: Voltage-gated potassium channel subunit beta-2 (Rattus norvegicus) (UniProt P62483); test: inhibitors of rat Kvbeta2 reductase activity – biochemical, NADPH fluorescence, primary screen (AID 622;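 active = fluorescence slope higher than the sample average by over 3 SD, cut at about -0.22 in these data, passing the limit was not always enough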;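 note: slope of raw intensity against log time taken from 70 to 1610 s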); settings: recombinant KvBeta, 4-cyanobenzaldehyde reduction, at 10 µM, stronger effect = higher value
[5] = biological target: Voltage-gated potassium channel subunit beta-2 (Rattus norvegicus) (UniProt P62483); test: enhancers of rat Kvbeta2 NADPH turnover – biochemical, NADPH fluorescence, primary screen (AID 623;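 active = NADPH fluorescence slope more negative than the mean of all samples by about 3 SD, 99.7% confidence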;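 note: fluorescence intensity change per second fitted from 20 to 320 s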); settings: Recombinant KvBeta, NADPH fluorescence decrease slope, 10 min; at 10 µM; stronger effect = lower value
[6] = biological target: Muscarinic acetylcholine receptor M4 (Homo sapiens) (UniProt P08173); test: M4-linked GIRK flux change, two-sided – cell-based, HEK293 M4/GIRK, thallium flux, BTC-AM, M4 allosteric agonist project, primary screen (AID 625;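 active = fluorescence slope after compound addition differing from the mean of all tested samples at 99.7% confidence, mostly higher but some lower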;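 note: thallium influx through GIRK channels coupled to M4 in HEK293 cells with BTC-AM dye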); settings: at 10 µM, actives lie on both sides
Method in brief: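 Material – HEK293 cells with M4 receptor and GIRK channels · Buffer or medium – pH 7.3 thallium assay buffer · Doses – one dose, 10 µM final · Timing – cells overnight at 37 °C, BTC-AM loading 1 h, reads 2 min total · Measured by – kinetic fluorescence with BTC-AM dye · Controls – carbachol and DMSO controls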

[7] = blockers of RIG-like receptor reporter activation – cell-based, Sendai virus stimulus, luciferase, 10K MLSCN set, TLR/RLR signaling modifier project, primary screen (AID 602276;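 active = inhibition at or above 50% at 10 µM; inactive = inhibition below 50%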;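 note: firefly luciferase from ISG56 promoter only with Renilla not read in this screen; 0% = Sendai virus plus DMSO and 100% = medium plus DMSO without virus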); settings: HEK293 RL24 IRF3 luciferase reporter, at 10 µM, stronger effect = higher value
[8] = TLR3 IRF3 reporter activation blockers – cell-based, poly I:C stimulus, luciferase, 10K MLSCN set, primary screen (AID 602277); settings: HEK293-TLR3 RL24 IRF3 luciferase reporter, at 10 µM, stronger effect = higher value

Voltage-gated potassium channel subunit beta-2 (Rattus norvegicus), sequence (P62483 whole entry, looked up): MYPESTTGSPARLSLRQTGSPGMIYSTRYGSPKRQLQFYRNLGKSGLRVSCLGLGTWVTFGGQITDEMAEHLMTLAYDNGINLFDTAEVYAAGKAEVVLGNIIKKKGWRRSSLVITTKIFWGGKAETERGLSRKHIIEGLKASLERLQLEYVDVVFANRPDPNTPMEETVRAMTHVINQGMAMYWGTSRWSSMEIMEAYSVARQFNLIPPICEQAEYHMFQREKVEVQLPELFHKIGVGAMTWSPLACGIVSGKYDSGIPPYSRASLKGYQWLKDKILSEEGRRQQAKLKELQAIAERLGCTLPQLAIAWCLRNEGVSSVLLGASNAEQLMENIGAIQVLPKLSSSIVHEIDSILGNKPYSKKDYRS
Muscarinic acetylcholine receptor M4 (Homo sapiens), sequence (P08173 whole entry, looked up): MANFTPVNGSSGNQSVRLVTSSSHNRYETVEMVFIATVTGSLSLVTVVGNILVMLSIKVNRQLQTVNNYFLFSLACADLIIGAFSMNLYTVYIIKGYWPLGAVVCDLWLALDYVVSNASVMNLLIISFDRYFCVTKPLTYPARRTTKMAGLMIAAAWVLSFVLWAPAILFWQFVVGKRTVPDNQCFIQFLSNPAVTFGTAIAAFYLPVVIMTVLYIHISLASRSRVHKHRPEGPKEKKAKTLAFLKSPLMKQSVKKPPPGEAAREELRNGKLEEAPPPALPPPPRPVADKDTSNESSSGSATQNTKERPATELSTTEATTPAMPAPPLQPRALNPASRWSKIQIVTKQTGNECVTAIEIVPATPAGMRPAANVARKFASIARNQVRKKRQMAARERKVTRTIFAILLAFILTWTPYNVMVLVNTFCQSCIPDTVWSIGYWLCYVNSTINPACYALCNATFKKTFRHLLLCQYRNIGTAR

SMILES	cell count [1]	inhibition [1]	inhibition of aggregation [2]	nuclei count [2]	inhibition [3]	nuclei count [3]	fluorescence slope [4]	NADPH fluorescence slope [5]	fluorescence slope [6]	inhibition [7]	inhibition [8]
CCSc1nc2c(c(=O)n(C)c(=O)n2C)n1Cc1ccc(Cl)cc1	440	3.3% (inactive)	0.4% (inactive)	106%	-15.6% (inactive)	112%	-0.527 (inactive)	-4.7e-05 (inactive)	0.00489 (inactive)	11.8% (inactive)	4.67% (inactive)
CCN1CCN(Cc2c(C)[nH]c3ccc(OC)cc3c2=O)CC1	405	18.7% (inactive)	-19.4% (inactive)	99.3%	-241% (inactive)	113%	-0.57 (inactive)	-9e-05 (inactive)	0.00708 (inactive)	19.5% (inactive)	26.6% (inactive)
N#CC(C(=O)C1CCCCC1)c1nc2ccccc2[nH]1 (stereo not drawn)	723	-2% (inactive)	-11.3% (inactive)	101%	-107% (inactive)	128%	-0.6 (inactive)	3e-06 (inactive)	0.00531 (inactive)	4.07% (inactive)	-10.7% (inactive)
CCCc1ccc(C(C)NC(=O)c2cnccn2)cc1 (stereo not drawn)	375	0.4% (inactive)	-9.4% (inactive)	107%	32.8% (inactive)	106%	-0.484 (inactive)	-1.5e-05 (inactive)	0.00486 (inactive)	15.6% (inactive)	-1.82% (inactive)
O=C(COC(=O)Cc1cccc(C(F)(F)F)c1)NCC1CCCO1 (stereo not drawn)	704	3.3% (inactive)	3% (inactive)	106%	-199% (inactive)	134%	-0.497 (inactive)	-0.000214 (inactive)	0.00505 (inactive)	-6.76% (inactive)	2.06% (inactive)
Cc1nc2ccc(NC(=O)N3CCOCC3)cc2s1	416	0.5% (inactive)	-0.3% (inactive)	96.2%	-51% (inactive)	109%	-0.497 (inactive)	8.6e-06 (inactive)	0.00618 (inactive)	10.7% (inactive)	8.12% (inactive)
COc1cc2c(OC)cccc2cc1C(=O)O	383	-1.9% (inactive)	-13.5% (inactive)	102%	-12.2% (inactive)	92.7%	-0.429 (inactive)	-5.9e-06 (inactive)	0.0045 (inactive)	18.2% (inactive)	8.81% (inactive)
CC1CC(C)CN(CCCNC(=O)COc2cc(=O)n(C)c3ccccc23)C1 (stereo not drawn)	347	3.3% (inactive)	-17.3% (inactive)	99%	-10.4% (inactive)	122%	-0.408 (inactive)	-7e-05 (inactive)	0.00505 (inactive)	11.3% (inactive)	36.3% (inactive)
CCNc1nc(N2CCCCC2)nc(-n2nnc(C(=O)OCC)c2C)n1	550	-5.3% (inactive)	1.6% (inactive)	92.5%	27.7% (inactive)	66.8%	-0.613 (inactive)	-6.3e-05 (inactive)	0.00368 (inactive)	-2.26% (inactive)	4.91% (inactive)
O=C(CN1CCCN(S(=O)(=O)c2ccc(Br)cc2)CC1)Nc1ccc2cn[nH]c2c1	432	-1.3% (inactive)	11% (inactive)	103%	-23.3% (inactive)	134%	-0.517 (inactive)	-0.000173 (inactive)	0.00424 (inactive)	-14.5% (inactive)	2.45% (inactive)
CCn1c(SCC(=O)c2ccc3c(c2)OCCO3)nnc1-c1ccco1	571	-38.8% (inactive)	-1% (inactive)	115%	-52.3% (inactive)	117%	-0.514 (inactive)	-2.2e-05 (inactive)	0.00561 (inactive)	11.1% (inactive)	0.911% (inactive)
O=C(Nc1cccc(F)c1)N1CC=C(n2c(=O)[nH]c3ccccc32)CC1	312	5.7% (inactive)	4.5% (inactive)	107%	-37.9% (inactive)	83.5%	-0.453 (inactive)	-0.000227 (inactive)	0.00517 (inactive)	15% (inactive)	15.5% (inactive)
CC(O)CN(Cc1cccc(Cl)c1)CC(C)O (stereo not drawn)	473	0.5% (inactive)	1.4% (inactive)	100%	10.2% (inactive)	95.1%	-0.431 (inactive)	1.1e-05 (inactive)	0.00551 (inactive)	18.8% (inactive)	19.5% (inactive)
COc1ccc2c(C(=O)CN(C)C3CCCCC3)c[nH]c2c1	533	-0.9% (inactive)	-4.4% (inactive)	82.5%	-20.8% (inactive)	96.7%	-0.561 (inactive)	-2.1e-05 (inactive)	0.0054 (inactive)	20.8% (inactive)	39.7% (inactive)
CCOc1cccc(OCCOCCN2CCCC2)c1	802	0.5% (inactive)	2.1% (inactive)	79.5%	-29.7% (inactive)	103%	-0.229 (inactive)	-1.9e-05 (inactive)	0.00581 (inactive)	14.6% (inactive)	13.2% (inactive)
c1ccc(-c2csc(N3CCCCCC3)n2)cc1	403	7.3% (inactive)	-6.8% (inactive)	112%	-77.2% (inactive)	110%	-0.551 (inactive)	9.4e-06 (inactive)	0.0048 (inactive)	-82.9% (inactive)	-160% (inactive)
COc1cccc(-n2nnc3c(=O)n(Cc4cccc(F)c4)cnc32)c1	421	-1.7% (inactive)	-11.5% (inactive)	127%	-3.7% (inactive)	117%	-0.304 (inactive)	-7e-06 (inactive)	0.00737 (inactive)	-8.19% (inactive)	-14% (inactive)
CCCCNC(=O)OC(C)CNC(=O)Oc1cccc(C)c1 (stereo not drawn)	482	7.6% (inactive)	13.4% (inactive)	92.7%	41.7% (inactive)	74.5%	-0.471 (inactive)	-2.9e-05 (inactive)	0.00498 (inactive)	22.3% (inactive)	15.6% (inactive)
CCOc1ccc(OCC)c2sc(C)nc12	339	2.4% (inactive)	8.2% (inactive)	102%	1% (inactive)	106%	-0.591 (inactive)	-5.9e-05 (inactive)	0.00571 (inactive)	12.4% (inactive)	-8.47% (inactive)
O=C(c1cc2ccccc2oc1=O)N1CCSC1c1ccco1 (stereo not drawn)	310	5.3% (inactive)	3.2% (inactive)	102%	-24.5% (inactive)	112%	-0.398 (inactive)	-9.8e-05 (inactive)	0.00556 (inactive)	12.5% (inactive)	22% (inactive)
CCCCN(CCCNC(=O)C1CCN(S(=O)(=O)CC)CC1)c1ccccc1	547	7.2% (inactive)	-2.7% (inactive)	130%	-81.6% (inactive)	165%	-0.441 (inactive)	2.9e-05 (inactive)	0.00466 (inactive)	8.2% (inactive)	25.8% (inactive)
CN(C)Cc1c(O)ccc2oc(Cc3ccccc3)cc12	676	-9.1% (inactive)	14.8% (inactive)	65.8%	-12.9% (inactive)	104%	-0.533 (inactive)	-6.9e-06 (inactive)	0.00447 (inactive)	22.6% (inactive)	22.2% (inactive)
COc1ccccc1-c1nc(C(F)(F)F)c(OC)o1	469	-3.3% (inactive)	-0.2% (inactive)	120%	-126% (inactive)	215%	-0.423 (inactive)	-9.3e-07 (inactive)	0.00491 (inactive)	21.1% (inactive)	11.8% (inactive)
CCCc1[nH]nc2c1C(c1cccc(OC(=O)c3ccco3)c1)C(C#N)=C(N)O2 (stereo not drawn)	687	-27.1% (inactive)	-11.9% (inactive)	105%	35.2% (inactive)	96.7%	-0.471 (inactive)	-8.2e-06 (inactive)	0.00951 (inactive)	9.57% (inactive)	18% (inactive)
Cc1c(C(=O)OC(C)C)[nH]c2c1C(=O)CCC2	437	-3.5% (inactive)	15.4% (inactive)	86.8%	54.6% (inactive)	99%	-0.592 (inactive)	-3.8e-05 (inactive)	0.00589 (inactive)	-15.8% (inactive)	-50.8% (inactive)
Cn1nc(-c2ccc(C(=O)NCC3CCCO3)cc2)c2ccccc2c1=O (stereo not drawn)	796	-3.5% (inactive)	37.8% (inactive)	104%	-18.3% (inactive)	116%	-0.574 (inactive)	-5.3e-05 (inactive)	0.00681 (inactive)	19.3% (inactive)	31.4% (inactive)
CC(C)NC(=O)NC(=O)COc1cccc2c1OC(C)(C)C2	749	-10.1% (inactive)	-13.5% (inactive)	105%	-16.4% (inactive)	100%	-0.556 (inactive)	-2.9e-05 (inactive)	0.00684 (inactive)	17.1% (inactive)	29.7% (inactive)
COCCN(CC(=O)NC1CCCCC1)C(=O)CSc1nc2ccccc2o1	666	12.1% (inactive)	3.4% (inactive)	105%	-28.2% (inactive)	120%	-0.469 (inactive)	2.1e-05 (inactive)	0.00558 (inactive)	2.87% (inactive)	18.7% (inactive)

Source: PubChem BioAssay
